A selection: hits, their analogues and other compounds. The true share with any hit is near 1%.
Yeast growth tox – Inhibits yeast growth, turbidity readout | S. cerevisiae wild-type growth, A595 turbidity, 16 h | growth inhibition, % at 25 µM (by protocol) | 0.3% of 30,000 active;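 active = mutant and wild-type yeast strains alike exhibit over 30% growth inhibition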;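 also: 0% = untreated cell controls and 100% = YPD media blanks without cells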
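Incubation: 16 h growth with compound, 30 °C; Material: S. cerevisiae wild-type or eIF2Bepsilon-R284H mutant strain; Signal: turbidity measured as absorbance at 595 nm; Medium: YPD yeast growth medium; Measure: growth inhibition (%) versus cell controls and blanks; Doses: 25 µM single dose.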
Yeast eIF2B – eIF2B (yeast) activity modulation. S. cerevisiae eIF2B-epsilon R284H, GCN4-lacZ luminescence. inhibition, % at 25 µM (by protocol). 0.91% of 27,000 active. AID 688;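 active = mutant luminescence inhibited past about 50% while wild type luminescence and mutant growth stay under set limits, limit read from the data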
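Material: yeast eIF2B-epsilon R284H mutant carrying GCN4–beta-galactosidase fusion. Medium: YPD yeast growth medium. Incubation: 16 h growth with compound at 30 °C, 90 min Beta-Glo step. Signal: Beta-Glo luminescence plus absorbance at 595 nm. Evaluation: % inhibition of reporter signal and growth versus controls. Doses: 25 µM single dose.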
An asterisk follows results filed as active.

Cc1cc2n(n1)SC(Nc1ccccc1)N2 (stereo not drawn) was read as Yeast eIF2B 55*.
For Cc1cc(NC(=O)CSc2nc3ccc(Cl)cc3[nH]2)no1 the results were Yeast growth tox 46 and Yeast eIF2B -2.
For CCCOC(=O)/C(=C\c1ccc([N+](=O)[O-])o1)NC(=O)c1ccccc1 the results were Yeast growth tox -16 and Yeast eIF2B 0.
CCN(CC)S(=O)(=O)c1ccc(C(=O)N2CCCCC2)cc1 was read as Yeast growth tox 37 and Yeast eIF2B 20.
Screening Oc1ccccc1-c1cc(-c2ccc3c(c2)OCCO3)n[nH]1 returned Yeast eIF2B 51*.
`CCOc1cc(-c2nc(-c3cc(OC)c(OC)c(OC)c3)no2)cc(OCC)c1OCC` gave Yeast growth tox -16 and Yeast eIF2B 4.
`O=C(c1c[nH]c2ccc(S(=O)(=O)N3CCOCC3)cc2c1=O)N1CCCC1` gave Yeast growth tox 1 and Yeast eIF2B 60*.
Cc1ccnc2nc(C(=O)NCCc3ccc(F)cc3)nn12 was read as Yeast growth tox 9 and Yeast eIF2B 2.
CC(O)CNc1nc2ccccc2n1CC(=O)NCCc1ccc(Cl)cc1 (stereo not drawn) was read as Yeast growth tox 14 and Yeast eIF2B 10.
O=C(NCC1CCCO1)c1ccccc1 (stereo not drawn) was read as Yeast growth tox 12 and Yeast eIF2B 5.
For CCOC(=O)CC1=NC(=O)CS1 the results were Yeast growth tox 3 and Yeast eIF2B 64*.
`Cc1ccc(Cn2nnc3c(=O)n(CC(=O)N4CCCc5ccccc54)cnc32)cc1` gave Yeast growth tox 9 and Yeast eIF2B -4.
`CCOC(=O)C1CCCN(c2nc(C)nc3c2oc2ccccc23)C1` (stereo not drawn) gave Yeast growth tox -1 and Yeast eIF2B 12.
CC1CCC2(CC1)NC(=O)c1ccccc1O2 (stereo not drawn) was read as Yeast growth tox 9 and Yeast eIF2B 24.
`C=CCOC(=O)C1=C(C)Nc2ncnn2C1c1cccs1` (stereo not drawn) gave Yeast growth tox 29 and Yeast eIF2B 23.
For CCCC(C(=O)c1ccccc1)n1cncn1 (stereo not drawn) the results were Yeast growth tox 2 and Yeast eIF2B 6.
Screening CC(C)CC(c1nnnn1C(C)C)N1CCN(c2ccccc2)CC1 (stereo not drawn) returned Yeast growth tox -39 and Yeast eIF2B 26.
For Cc1cc2c(cc1C)CSC(c1ccccc1O)SC2 the results were Yeast growth tox 81*.
CC(=O)N1CCN(c2nc3cc4c(cc3nc2NS(=O)(=O)c2ccccc2)OCCO4)CC1 was read as Yeast growth tox 6 and Yeast eIF2B 7.
Screening Cc1cc(NC(=O)C(=O)NCCN2CCN(C(=O)c3cccs3)CC2)ccc1Br returned Yeast growth tox -30 and Yeast eIF2B -35.
Cc1ccc(-c2noc(CSc3ccccc3)n2)cc1 was read as Yeast growth tox 8 and Yeast eIF2B 21.
`CCC(C)(C)n1nnnc1C(c1ccc(C)cc1)N1CCN(Cc2ccc3c(c2)OCO3)CC1` (stereo not drawn) gave Yeast growth tox -9.
Screening Cc1ccc(NC2CC(=O)N(Cc3ccccc3)C2=O)cc1 (stereo not drawn) returned Yeast growth tox 28.
For N/C(Cc1ccc([N+](=O)[O-])cc1)=N\OC(=O)c1ccc2ccccc2c1 the results were Yeast growth tox 64* and Yeast eIF2B 29.
`Cn1c(Oc2ccccc2NCc2cccc(Br)c2)cc(=O)n(C)c1=O` gave Yeast growth tox 0 and Yeast eIF2B 32.
CCn1c(NCc2cccc(OC)c2OC)nc2ccccc21 was read as Yeast growth tox 5 and Yeast eIF2B 18.
For CCc1ccc2c(c1)C1(NN=C(c3ccc(C)cc3)S1)C(=O)N2 (stereo not drawn) the results were Yeast eIF2B 60*.
`O=C(Nc1ccccn1)c1cc2ccccc2o1` gave Yeast eIF2B 57*.
CN(C(=O)Cc1ccccc1)n1cnnc1 was read as Yeast growth tox -7 and Yeast eIF2B -8.
Screening Cc1ccc(S(=O)(=O)N(C)c2ccc(C(=O)N3CCN(Cc4ccc5c(c4)OCO5)CC3)cc2)cc1 returned Yeast growth tox 8.
For CCN(CC)c1ccc(NC(=O)COC(=O)c2ccc3ccccc3n2)cc1 the results were Yeast growth tox 1 and Yeast eIF2B -20.
`COc1ccccc1CC(=O)N1CCCC1` gave Yeast growth tox -7.
Screening Clc1ccc(Nc2nc(-c3cccnc3)cs2)cc1 returned Yeast growth tox 5 and Yeast eIF2B 20.
For COCCN1C(=O)c2ccccc2C(C(=O)N2CCN(c3ccccc3)CC2)C1c1ccc(F)cc1 (stereo not drawn) the results were Yeast growth tox -21 and Yeast eIF2B 12.
`Cn1c(=O)[nH]c(=O)c2c1nc(SCC(O)CO)n2Cc1ccccc1Cl` (stereo not drawn) gave Yeast growth tox 5 and Yeast eIF2B 61*.
Cn1c(/C(C#N)=C(\O)CN2CCN(Cc3ccccc3)CC2)nc2ccccc21 was read as Yeast growth tox -15 and Yeast eIF2B 64*.
For COc1ccccc1NC(=O)c1oc2ccccc2c1NC(=O)c1cc(OC)c(OC)c(OC)c1 the results were Yeast growth tox -44 and Yeast eIF2B 63*.
C=CCc1cccc(CNc2nc3ccccc3n2C(C)C)c1O was read as Yeast growth tox 15 and Yeast eIF2B 63*.
Cc1cc(Br)c2[nH]c3c(c2c1)CCCC3=O was read as Yeast growth tox 18 and Yeast eIF2B 12.
For COc1ccc2c(c1)CCc1c(C(=O)N3CC4(C)CC3CC(C)(C)C4)noc1-2 (stereo not drawn) the results were Yeast growth tox -3 and Yeast eIF2B 71*.
For Cc1ccc(-c2cc(-c3cccc(F)c3)n[nH]2)c(O)c1 the results were Yeast growth tox 30*.
CC(=O)C1=C(C)NC(C)=C(C(C)=O)C1c1ccc(-c2ccccc2Cl)o1 was read as Yeast growth tox -13 and Yeast eIF2B 27.
`COc1ccc(C2=CSC3=NCCN23)cc1F` gave Yeast growth tox 7 and Yeast eIF2B 65*.
`Cc1ccc(-c2ccc(/C=N/N3C(=O)C4C5C=CC(CC5)C4C3=O)o2)c([N+](=O)[O-])c1` (stereo not drawn) gave Yeast growth tox 7 and Yeast eIF2B 11.
For C=CCNC(=S)NNC(=O)C(CCCC)CC(C)(C)O (stereo not drawn) the results were Yeast growth tox 15 and Yeast eIF2B -31.
`CCOC(=O)C1=NN(c2cccc(Cl)c2)C2=NC(C)=C(C(=O)OC)C(c3cccs3)N12` (stereo not drawn) gave Yeast growth tox 2 and Yeast eIF2B 36.
`Cc1cccnc1Nc1nc(-c2ccc(O)cc2)cs1` gave Yeast growth tox 36*.
C=CCSc1nc(C)c(CC=C)c(=O)[nH]1 was read as Yeast eIF2B -23.
CCCCC(=O)Nc1ccc(C(=O)N2CCC(C(=O)OCC)CC2)cc1 was read as Yeast growth tox 20.
Screening COc1ccc(OCCOC(=O)c2ccc(-n3cnnn3)cc2)cc1 returned Yeast growth tox 8 and Yeast eIF2B 10.
